Screening results deposited in PubChem BioAssay by several laboratories.
INS promoter inh = TRM-6 insulin promoter activity inhibition | inhibition, % at 2 µM | AID 1273 | TRM-6 cells (human fetal islet line), insulin promoter-eGFP reporter, imaging; reporter expression induced with tamoxifen | 130,000 compounds, 0.9% hits;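 active means inhibition above the mean plus 3 SD, with well images judged a real hit on visual review, cut at about 60% in these data, passing the limit was not always enough; inconclusive means inhibition over the cutoff but images rejected on review; inactive means inhibition not above the cutoff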
Yeast life ext = yeast lifespan extension; S. cerevisiae growth with nicotinamide, OD615; deaD strain in restrictive glucose medium; inhibition of the nicotinamide effect, % at 10 µM; 130,000 compounds, 0.68% hits; AID 775;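 active means inhibition above a set limit, placed 3 SD over the median of all compounds, cut at about 26% in these data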
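System: DeaD-strain S. cerevisiae / Buffer or medium: CSMM-D, restrictive glucose (dextrose) synthetic minimal medium / Probe or stimulus: nicotinamide, 1.5 mM, co-present with compound / Compound: one concentration, 10 µM, DMSO 0.25% / Incubation: 48 h compound exposure at 30 °C, humidified / Technique: optical density (absorbance) at 615 nm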
RAM network inh = inhibitors of the yeast RAM network. inhibition, % at 50 µM. 190,000 compounds, 1.8% hits. S. cerevisiae dse1pr::URA3 reporter, 5-FOA growth OD615, 2 d; analog-sensitive cbk1-as2 kinase mutant strain. AID 868;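 active means inhibition above a set limit, 3 SD over mean compound inhibition, cut at about 8.4% in these data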;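 further: inhibition rescues growth on 5-FOA so higher OD means more RAM inhibition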
Measles CPE = protection of cells from measles virus; protection (pct of control), % at 4 µM; Measles virus-infected cells, CPE protection, absorbance; 140,000 compounds, 1.5% hits; in the data active means protection mostly above about 24%, no sharp cut-off; inactive means mostly below about 26%
BB579 growth dn = chemicals that inhibit yeast BB579 growth in restrictive medium (lifespan-shortening candidates); S. cerevisiae BB579 growth, OD615, 48 h; inhibition, % at 10 µM; 140,000 compounds, 0.51% hits;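 active means inhibition above a set limit, 3 SD over the mean compound inhibition, cut at about 44% in these data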
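System: Saccharomyces cerevisiae DeaD strain BB579, replicative lifespan model yeast | Buffer or medium: Restrictive glucose-based CSMM-D medium | Times: 4 h preincubation and 48 h exposure at 30 °C | Detection: OD615 turbidity measurement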
MDM2 E3 inh = inhibitors of human Mdm2 E3 ubiquitin ligase | Q00987 | cell-based MDM2 ubiquitination luciferase reporter, 2 h; 0 = plate control, 100 = twice control, blank-subtracted | signal enhancement, % at 5 µM | 210,000 compounds, 0.11% hits;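 active means signal enhancement of 30% or more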;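 further: luminescence tracks abundance of the self-degrading MDM2-luciferase fusion protein; higher signal means inhibition of MDM2 E3 ligase activity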
Target sequence (Q00987 whole entry, looked up, the tested form may be a part): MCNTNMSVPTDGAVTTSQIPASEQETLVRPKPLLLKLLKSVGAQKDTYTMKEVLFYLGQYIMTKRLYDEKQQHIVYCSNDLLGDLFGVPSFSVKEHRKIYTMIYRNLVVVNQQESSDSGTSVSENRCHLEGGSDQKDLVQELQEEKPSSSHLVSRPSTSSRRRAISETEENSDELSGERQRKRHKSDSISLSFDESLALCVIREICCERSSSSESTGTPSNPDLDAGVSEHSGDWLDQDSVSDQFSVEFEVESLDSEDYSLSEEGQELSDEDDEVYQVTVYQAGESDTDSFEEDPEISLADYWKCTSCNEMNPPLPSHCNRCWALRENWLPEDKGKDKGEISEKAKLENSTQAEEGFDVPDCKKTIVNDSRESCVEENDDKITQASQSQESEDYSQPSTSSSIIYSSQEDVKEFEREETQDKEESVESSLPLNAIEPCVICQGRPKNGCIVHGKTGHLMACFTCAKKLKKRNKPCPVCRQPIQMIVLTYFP
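Test system: mammalian cells stably expressing self-ubiquitinating, self-degrading MDM2 E3–luciferase fusion; Amount: 2000 cells in each well; Medium: DMEM; Schedule: 4 h settle plus 2 h compound, 37 °C; Technique: SteadyLite luciferase luminescence after 15 min room-temperature reagent incubation; Benchmarks: plate control and blank wells.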
Numbers stand for hits. In the library only some 4% were active in any assay of this set; here they are far more common.

For C=C1CCN(Cc2ccccc2)S(=O)(=O)c2ccccc21 the results were MDM2 E3 inh inactive.
`CC1CCCC2(C1)NC(=S)c1c(sc3c1CCCC3)N2` (stereo not given) gave INS promoter inh inactive, Yeast life ext inactive, RAM network inh inactive, Measles CPE inactive, BB579 growth dn 86 and MDM2 E3 inh inactive.
COCCNCC(=O)N1CCCCCC1 was read as INS promoter inh inactive, RAM network inh inactive and MDM2 E3 inh inactive.
O=C(Oc1ccc2ccccc2c1Cl)N1CCCCCC1 was read as Yeast life ext inactive, RAM network inh inactive, Measles CPE 30.2, BB579 growth dn inactive and MDM2 E3 inh inactive.
`Cc1onc(-c2c(Cl)cccc2Cl)c1C(=O)Nc1ccc(N2CCOCC2)cc1` gave MDM2 E3 inh inactive.
Cc1noc(C)c1C(=O)OCC(=O)c1cc(C)n(Cc2ccccc2Cl)c1C was read as Yeast life ext inactive, RAM network inh inactive, Measles CPE inactive, BB579 growth dn inactive and MDM2 E3 inh inactive.
For CS(=O)(=O)N(CC(=O)NC1CC2CCC1C2)c1ccc(Oc2ccccc2)cc1 (stereo not given) the results were INS promoter inh inactive, RAM network inh inactive and MDM2 E3 inh inactive.
For CC(C)OC(=O)CSc1ncnc2c1cnn2Cc1ccccc1 the results were INS promoter inh inactive, Yeast life ext inactive, RAM network inh inactive, Measles CPE 33.3, BB579 growth dn inactive and MDM2 E3 inh inactive.
N#CC1=C(N)NC(SCC(=O)c2ccccc2)=C(C#N)C12CCCC2 was read as INS promoter inh inactive, Yeast life ext inactive, RAM network inh 10.5, Measles CPE inactive, BB579 growth dn inactive and MDM2 E3 inh inactive.
Screening CSCCC(NS(=O)(=O)c1ccc(Cl)cc1)C(=O)OCC(=O)N(C(C)C)C(C)C (stereo not given) returned INS promoter inh inactive, Yeast life ext inactive, RAM network inh inactive, Measles CPE inactive, BB579 growth dn inactive and MDM2 E3 inh inactive.
For O=C(COC(=O)Cc1c(Cl)cccc1Cl)Nc1ccc(OC(F)(F)F)cc1 the results were INS promoter inh inactive, Yeast life ext inactive, RAM network inh inactive, Measles CPE inactive and BB579 growth dn inactive.
`NC(=O)c1ccc(/C=N/O)nc1` gave INS promoter inh inactive, RAM network inh inactive and MDM2 E3 inh inactive.
`COc1cccc(C(=O)NC(=S)Nc2ccc3c4c(cccc24)CC3)c1` gave INS promoter inh inactive, Yeast life ext inactive, RAM network inh inactive, Measles CPE inactive, BB579 growth dn inactive and MDM2 E3 inh inactive.
Screening Cc1cccc(NC(=O)C2CCCN(C(=O)Nc3ccccc3)C2)c1C (stereo not given) returned INS promoter inh inactive, Yeast life ext inactive, RAM network inh inactive, Measles CPE inactive, BB579 growth dn inactive and MDM2 E3 inh inactive.
For COc1ccc(/C=N/OCC(=O)N2CC3(C)CC2CC(C)(C)C3)cc1OC (stereo not given) the results were INS promoter inh inactive, Yeast life ext inactive, RAM network inh inactive, Measles CPE 44, BB579 growth dn inactive and MDM2 E3 inh inactive.
Cn1cc(C(=O)C(F)(F)F)c2ccccc21 was read as INS promoter inh inactive, Yeast life ext inactive, RAM network inh inactive, Measles CPE 52.5, BB579 growth dn inactive and MDM2 E3 inh inactive.
For CN(c1cccc(NC(=O)COc2ccc(Cl)cc2Cl)c1)S(C)(=O)=O the results were INS promoter inh inactive, RAM network inh 8.8, Measles CPE inactive, BB579 growth dn inactive and MDM2 E3 inh inactive.
For Cc1ccc(S(=O)(=O)NCC(=O)OCC(=O)Nc2cccc(S(=O)(=O)NC3=NCCCCC3)c2)cc1 the results were INS promoter inh 77.8, RAM network inh inactive and MDM2 E3 inh inactive.
Cc1cccc(COCC(Cc2ccccc2)N2CCN(C(=O)c3ccc(Cl)c(Cl)c3)CCC2=O)c1 (stereo not given) was read as INS promoter inh inactive, Yeast life ext inactive, RAM network inh 10, Measles CPE inactive and BB579 growth dn inactive.
For CCOc1cc(C2c3c(oc4cc(C)c(Cl)cc4c3=O)C(=O)N2Cc2ccco2)ccc1O (stereo not given) the results were INS promoter inh inactive, Yeast life ext inactive, RAM network inh 8.4, Measles CPE inactive, BB579 growth dn inactive and MDM2 E3 inh inactive.
`CCCCCCSc1nc(O)c(C2OC(=O)c3c2ccc(OC)c3OC)c(=O)n1-c1ccccc1` (stereo not given) gave INS promoter inh inactive, Yeast life ext inactive, RAM network inh 8.6, Measles CPE inactive, BB579 growth dn inactive and MDM2 E3 inh inactive.
Screening NS(=O)(=O)c1cc(C(=O)N2CCc3ccccc32)c(Cl)cc1Cl returned INS promoter inh inactive, Yeast life ext inactive, RAM network inh inactive, Measles CPE inactive and BB579 growth dn inactive.
For O=C1CC(SC(=Nc2ccccc2)Nc2ccccc2)C(=O)N1c1cccc2ccccc12 (stereo not given) the results were INS promoter inh inactive, Yeast life ext inactive, RAM network inh inactive, Measles CPE inactive, BB579 growth dn inactive and MDM2 E3 inh inactive.
COc1ccc(Br)c2oc(S)cc(=O)c12 was read as INS promoter inh 71, Yeast life ext inactive, RAM network inh inactive, Measles CPE inactive and BB579 growth dn inactive.
Screening COc1ccc(CNC(=O)CN(c2ccc(OC)cc2)S(=O)(=O)c2c(C)nn(C)c2C)cc1 returned INS promoter inh inactive, Yeast life ext inactive, RAM network inh inactive, Measles CPE inactive, BB579 growth dn inactive and MDM2 E3 inh inactive.
CC(Sc1nnc(Cn2c(=O)sc3ccccc32)n1C)c1ccccc1 (stereo not given) was read as Yeast life ext inactive, RAM network inh inactive, Measles CPE 51, BB579 growth dn inactive and MDM2 E3 inh inactive.
`CCOc1ccc(-n2c(SCC(N)=O)nc3c(c2=O)SCC3)cc1` gave INS promoter inh inactive, Yeast life ext inactive, RAM network inh inactive, Measles CPE inactive, BB579 growth dn inactive and MDM2 E3 inh inactive.
COC(=O)c1cc(NC(=O)c2ccc(Cn3cc(Cl)cn3)o2)cc(C(=O)OC)c1 was read as INS promoter inh 93, Yeast life ext inactive, RAM network inh inactive, Measles CPE inactive, BB579 growth dn inactive and MDM2 E3 inh inactive.
`Oc1c(I)cc(I)c2cccnc12` gave INS promoter inh inactive, Yeast life ext inactive, RAM network inh inactive, Measles CPE inactive and BB579 growth dn 82.9.
Screening Cc1nc(=O)c(-c2ccccc2)c(C)n1-c1ccc(O)cc1 returned INS promoter inh 100, Yeast life ext inactive, RAM network inh inactive, Measles CPE inactive, BB579 growth dn inactive and MDM2 E3 inh inactive.
For CN(C)S(=O)(=O)c1cccc(NC(=O)COC(=O)CCSc2ccc(Cl)cc2)c1 the results were Yeast life ext inactive, RAM network inh inactive, Measles CPE inactive, BB579 growth dn inactive and MDM2 E3 inh inactive.
For O=C(c1ccccc1)n1nc(-c2ccccc2)nc1NCc1ccco1 the results were Yeast life ext inactive, RAM network inh 10.2, Measles CPE inactive, BB579 growth dn inactive and MDM2 E3 inh inactive.
`CC(=O)C1C(c2cccc(F)c2)c2c(n[nH]c2C)CC1(C)O` (stereo not given) gave MDM2 E3 inh inactive.
